Columns and labels:
[1] = Cytotoxicity against HEK293T cells at 10 uM after 48 hrs by cell proliferation assay; assay type: toxicity, cell-based; settings: human, hek-293t
How it was run: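 HEK 293T cells seeded at 1×10^4 cells/well, treated next day with serially diluted compounds and cultured 48 h; viability read with a cell proliferation assay kit per manufacturer's instructions. Footnote reports testing at a final concentration of 10 μM.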

[2] = test system: Human immunodeficiency virus 1; assay: Antiviral activity against wild-type HIV-1 NL4-3 harboring vesicular stomatitis virus glycoprotein infected in HEK293T cells pretreated with cells for 15 mins followed by viral infection measured after 48 hrs by luciferase reporter gene assay; assay type: functional, cell-based; settings: Human immunodeficiency virus 1, NL4-3, HEK-293T
How it was run: (§1)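 VSV-G-pseudotyped HIV-1 (wild-type or RT mutant) produced by co-transfection of HEK293T cells (calcium phosphate), supernatant harvested 48 h, 0.22 µm filtered, normalised by p24 ELISA to 0.2 ng p24/mL.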

[3] = test system: Human immunodeficiency virus 1; assay: Ratio of IC50 for HIV-1 NL4-3 harboring RT-K103N/V108I double mutant infected in HEK293T cells co-expressing vesicular stomatitis virus glycoprotein to IC50 for wild-type HIV-1 NL4-3 infected in HEK293T cells co-expressing vesicular stomatitis virus glycoprotein; assay type: functional, HEK-293T
How it was run: (§2)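 Fold change: mean IC50 against each RT-mutant VSV-G-pseudotyped virus divided by IC50 against wild-type pseudovirus. Both values come from the same HEK293T assay: 0.2 ng p24/mL inoculum, compound added 15 min before infection, luciferase read-out at 48 h.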

[4] = test system: Human immunodeficiency virus 1; assay: Ratio of IC50 for HIV-1 NL4-3 harboring RT-Y188L mutant infected in HEK293T cells co-expressing vesicular stomatitis virus glycoprotein to IC50 for wild-type HIV-1 NL4-3 infected in HEK293T cells co-expressing vesicular stomatitis virus glycoprotein; assay type: functional, HEK-293T; how it was run: as §2
[5] = test system: Human immunodeficiency virus 1; assay: Ratio of IC50 for HIV-1 NL4-3 harboring RT-Y181C mutant infected in HEK293T cells co-expressing vesicular stomatitis virus glycoprotein to IC50 for wild-type HIV-1 NL4-3 infected in HEK293T cells co-expressing vesicular stomatitis virus glycoprotein; assay type: functional, HEK-293T; how it was run: as §2
[6] = test system: Human immunodeficiency virus 1; assay: Ratio of IC50 for HIV-1 NL4-3 harboring RT-K103N mutant infected in HEK293T cells co-expressing vesicular stomatitis virus glycoprotein to IC50 for wild-type HIV-1 NL4-3 infected in HEK293T cells co-expressing vesicular stomatitis virus glycoprotein; assay type: functional, HEK-293T
[7] = test system: Human immunodeficiency virus 1; assay: Antiviral activity against HIV-1 NL4-3 harboring RT-K103N/V108I double mutant infected in HEK293T cells coexpressing vesicular stomatitis virus glycoprotein pretreated with cells for 15 mins followed by viral infection measured after 48 hrs by luciferase reporter gene assay; assay type: functional, cell-based; settings: hek-293t; how it was run: as §1
[8] = test system: Human immunodeficiency virus 1; assay: Antiviral activity against HIV-1 NL4-3 harboring RT-Y188L mutant infected in HEK293T cells coexpressing vesicular stomatitis virus glycoprotein pretreated with cells for 15 mins followed by viral infection measured after 48 hrs by luciferase reporter gene assay; assay type: functional, cell-based; settings: hek-293t; how it was run: as §1
[9] = test system: Human immunodeficiency virus 1; assay: Antiviral activity against HIV-1 NL4-3 harboring RT-Y181C mutant infected in HEK293T cells coexpressing vesicular stomatitis virus glycoprotein pretreated with cells for 15 mins followed by viral infection measured after 48 hrs by luciferase reporter gene assay; assay type: functional, cell-based; settings: hek-293t; how it was run: as §1
[10] = test system: Human immunodeficiency virus 1; assay: Antiviral activity against HIV-1 NL4-3 harboring RT-K103N mutant infected in HEK293T cells coexpressing vesicular stomatitis virus glycoprotein pretreated with cells for 15 mins followed by viral infection measured after 48 hrs by luciferase reporter gene assay; assay type: functional, cell-based; settings: hek-293t; how it was run: as §1
[11] = Inhibition of wild-type HIV-1 reverse transcriptase RNA-dependent DNA polymerase activity assessed as reduction in digoxigenin-11-dUTP incorporation using poly(rA)/oligo(dT) as template/primer incubated for 1 hr; parameters: species or system Human immunodeficiency virus 1

Row | SMILES | Activity [1] | IC50 [2] | IC50 [11] | other results
1 | Fc1cc(F)cc(Cc2sc(NCc3ccc4c(c3)CCO4)nc2-c2ccc(Cl)cc2Cl)c1 | Non-Toxic | 68 nM | – | –
2 | COc1ccccc1Cc1sc(NCc2ccc3c(c2)CCO3)nc1-c1cc(F)cc(F)c1 | Non-Toxic | 7320 nM | – | –
3 | Fc1cc(F)cc(Cc2sc(NCc3ccc4c(c3)CCO4)nc2-c2ccc(F)cc2F)c1 | Non-Toxic | 13.9 to 14 nM | – | Ratio IC50 [3]: 218; Ratio IC50 [4]: 504; Ratio IC50 [5]: 79; Ratio IC50 [6]: 14; IC50 [7]: 3900 nM; IC50 [8]: 7000 nM; IC50 [9]: 1100 nM; IC50 [10]: 200 nM
4 | Fc1cc(F)cc(Cc2sc(NCc3ccc4c(c3)CCO4)nc2-c2ccccc2Cl)c1 | Non-Toxic | 10 nM | 25 nM | Ratio IC50 [3]: 29; Ratio IC50 [4]: 136; Ratio IC50 [5]: 39; Ratio IC50 [6]: 7.8; IC50 [7]: 300 nM; IC50 [8]: 1400 nM; IC50 [9]: 400 nM; IC50 [10]: 80 nM
5 | Clc1ccccc1-c1nc(NCc2ccc3c(c2)CCO3)sc1Cc1c(Cl)cccc1Cl | Non-Toxic | 22 nM | – | –
6 | COc1ccccc1Cc1sc(NCc2ccc3c(c2)CCO3)nc1-c1ccc(Cl)cc1Cl | Non-Toxic | 88 nM | – | –
7 | COc1ccccc1Cc1sc(NCc2ccc3c(c2)CCO3)nc1-c1ccccc1F | Non-Toxic | 10 nM | 20 nM | –
8 | Fc1ccccc1-c1nc(NCc2ccc3c(c2)CCO3)sc1Cc1c(Cl)cccc1Cl | Non-Toxic | 32 nM | – | –
9 | Fc1cc(F)cc(Cc2sc(NCc3ccc4c(c3)CCO4)nc2-c2ccccc2F)c1 | Non-Toxic | 10 nM | 64 nM | –
10 | Fc1ccc(-c2nc(NCc3ccc4c(c3)CCO4)sc2Cc2c(Cl)cccc2Cl)c(F)c1 | Non-Toxic | 21 nM | – | –
11 | COc1ccccc1Cc1sc(NCc2ccc3c(c2)CCO3)nc1-c1ccccc1Cl | Non-Toxic | 10 nM | 14 nM | –

Source: ChEMBL document CHEMBL3875141, “2,4,5-Trisubstituted thiazole derivatives as HIV-1 NNRTIs effective on both wild-type and mutant HIV-1 reverse transcriptase: Optimization of the substitution of positions 4 and 5” (Eur J Med Chem, 2016)
